Reference: article PMC7614726 (ACS chemical neuroscience, 2020)
Each block holds one compound with its values, some of them ahead of it.

How the values were obtained:
[1] = Precipitation on addition to culture medium; format: physicochemical; details: culture medium (RPMI 1640, 10% FBS)
[2] = tested on: acetylated α-tubulin in human whole blood lymphocytes; test: Human whole blood assay, acetylated α-tubulin by flow cytometry; format: cell-based; details: 10 and 30 μM
In short: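 Whole blood from healthy volunteers (25 μL) was mixed with compound diluted in RPMI 1640/10% FBS, with 0.1% DMSO final in controls. Incubation was 30 min at 37°C/5% CO2, then 3.5 h more after adding medium. Cells were lysed/fixed 10 min at room temperature and permeabilised 20 min on ice. Staining used AF647-labelled anti-acetylated α-tubulin or isotype control, 20–30 min on ice. Flow cytometry used a lymphocyte gate.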

[3] = tested on: SCG neurons expressing HSPB1^S135F; test: Axonal transport of mitochondria in SCG neurons expressing HSPB1 S135F; format: cell-based, mouse; details: 24 h, 100 nM T-3796106, 250 nM T-3793168, 1 μM Tubastatin A
In short: (§1)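 Medium contained NGF, 10% FBS and 4 μM aphidicolin. Nuclei were microinjected with mutant human HSPB1 plus mito-EGFP (total DNA ≤0.05 μg/μL). Controls got DMSO. Spinning-disk confocal at 37°C/5% CO2, […], frames 1 s apart for 2 min, 4–5 neurons per dish. Difference Tracker counted moving particles per 1000 pixels.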

[4] = tested on: wild-type SCG neurons; test: Axonal transport of mitochondria in dissociated wild-type SCG neurons; format: cell-based, mouse; details: 100 nM T-3796106, 250 nM T-3793168, 1 μM Tubastatin A, 24 h
[5] = tested on: SCG neurons expressing HSPB1^P182L; test: Axonal transport of mitochondria in SCG neurons expressing HSPB1 P182L; format: cell-based, mouse; details: 100 nM T-3796106, 250 nM T-3793168, 1 μM Tubastatin A
In short: as §1

Concentration showing some precipitate when added in the culture medium [1]: 300 µM
Structure (SMILES): O=C(CCCCCCNC(=O)c1cnc(N(c2ccccc2)c2ccccc2)nc1)NO [ACY-1215]
Levels of acetylated a-tubulin at 10 versus 30 μM [2]: almost the same

Structure (SMILES): CN1CCc2c(c3ccccc3n2Cc2ccc(C(=O)NO)cc2)C1 [Tubastatin A]
Average and maximum speed of mitochondria movement [3]: unaffected by any of these treatments
Rescue of anterograde mitochondrial transport (number of moving mitochondria) [3]: rescue of anterograde axonal transport
Number, average and maximum velocity of axonally transported mitochondria [4]: no significant change
Levels of acetylated a-tubulin at 10 versus 30 μM [2]: almost the same
Effect on mitochondrial movement [5]: no effect on mitochondrial movement
